Results on 9 compounds are retold here after ChEMBL document CHEMBL6087468, “TKK130 is a 3-Hydroxy-Propanamidine (HPA) with Potent Antimalarial In Vivo Activity and a High Barrier to Resistance” (J Med Chem, 2025).

For data set [1], the system named is Plasmodium falciparum. Kind of data set: Induction of resistance development in Plasmodium falciparum Dd2 Pol delta at 2 x 10^7 initial inoculum per flask measured on day 16 by single-step selection assay. Type of data set: functional, organism-based.
The test system of data set [2] is Plasmodium falciparum. In words: Induction of resistance development in Plasmodium falciparum Dd2 Pol delta at 2 x 10^7 initial inoculum per flask measured by growth inhibition assay. Type of data set: functional, organism-based. Put shortly:
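Recrudescent Dd2-Polδ parasites from DSM265 selection, compared with the parent line in the growth inhibition assay to measure the IC50 shift.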

Data set [3] has as its system Plasmodium falciparum. Kind of data set: Induction of resistance development in Plasmodium falciparum Dd2 Pol delta at 2 x 10^7 initial inoculum per flask by single-step selection assay. Type of data set: functional, organism-based.
For data set [4], the system named is Plasmodium berghei. Kind of data set: In vivo antiplasmodial activity against Plasmodium berghei infected mouse model assessed as curation rate at 30 mg/kg, po treated 4 times measured at 96 hrs post infection by fluorescence-activated cell sorting (FACS) analysis. Type of data set: functional.
For data set [5], the system named is Plasmodium berghei. In words: In vivo antiplasmodial activity against Plasmodium berghei infected mouse model assessed as mean survival time at 30 mg/kg, po treated 4 times measured at 96 hrs post infection by fluorescence-activated cell sorting (FACS) analysis (reference value: 4 days). The data set is classed as functional.
Data set [6] relates to Plasmodium berghei. In words: In vivo antiplasmodial activity against Plasmodium berghei infected mouse model assessed as parasitemia suppression in blood at 30 mg/kg, po treated 4 times measured at 96 hrs post infection by fluorescence-activated cell sorting (FACS) analysis. Type of data set: functional.
Data set [7] deals with Plasmodium falciparum. Kind of data set: Antimalarial activity against chloroquine, sulfadoxine, and pyrimethamine-resistant Plasmodium falciparum Dd2 infected in erythrocyte assessed as reduction in number of viable parasites at 10 times IC50 concentration treated for 120 hrs followed by allowed to recover in drug-free medium for 28 days by HRP2-ELISA analysis. The data set is classed as functional, organism-based.

For the next data set, the system named is Hemozoin. In words: Inhibition of beta-hematin formation assessed as formation of bis-pyridyl heme complex incubated for 4 to 5 hrs by Nonidet-40 based plate reader assay.
A short description of data set [8]: Metabolic stability in human liver microsomes assessed as intrinsic clearance at 50 ug/ml measured up to 60 mins. Type of data set: ADME, Microsome. Particulars: dose 50 µg/ml; for microsomal CLint at 50 ug/ml: liver microsomes, read-out: CLH. Summed up:
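Pooled human liver microsomes (150 donors) in 0.1 M potassium phosphate buffer pH 7.4, cosolvent method, analyte at 1 μM final; reactions stopped with ice-cold acetonitrile at 0, 15, 30, 45, 60 min; LC–MS/MS. Clint from ke (negative slope of ln peak-area ratio vs time) via t1/2 = ln2/ke; triplicate; no-cofactor negative control and blank run.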

The nature of data set [9]: Cytotoxicity against human HEK293 cells assessed as cell viability measured after 24 hrs by neutral red assay. The data set is classed as toxicity, cell-based.
The subject of data set [10] is Plasmodium falciparum. Kind of data set: Antimalarial activity against multidrug-resistant Plasmodium falciparum TM90C2b harboring pfcrt, pfmdr1, pfdhfr, pfdhps and pfcytb-Q0 mutated loci assessed as inhibition of parasite growth incubated for 48 hrs by [3H]hypoxanthine incorporation assay. Type of data set: functional, organism-based.
Data set [11] can be described thus: Cytotoxicity against human HeLa cells assessed as cell viability measured after 24 hrs by neutral red assay. Type of data set: toxicity, cell-based.
In the next data set the test system is Plasmodium knowlesi. Kind of data set: Antiplasmodial activity against Plasmodium Knowlesi inhibition of parasite growth measured after 48 hrs incubation by Sybr-green assay. The data set is classed as functional, organism-based.
The subject of data set [12] is Plasmodium falciparum. Kind of data set: Antimalarial activity against multidrug-resistant Plasmodium falciparum RF12 (PH-1263-C) harboring pfcrt, pfmdr1, pfdhfr, pfdhps and pfK13 plasmepsin II mutated loci assessed as inhibition of parasite growth incubated for 48 hrs by [3H]hypoxanthine incorporation assay. Type of data set: functional, organism-based.
The test system of data set [13] is Plasmodium falciparum. In words: Antimalarial activity against multidrug-resistant Plasmodium falciparum Dd2 harboring pfcrt, pfmdr1, pfdhfr, pfdhps mutated loci assessed as inhibition of parasite growth incubated for 48 hrs by [3H]hypoxanthine incorporation assay. Type of data set: functional, organism-based.
Data set [14] can be described thus: Plasma protein binding in plasma (unknown origin) at 25 ng/ml measured after 24 hrs by standard equilibrium dialysis assay. The data set is classed as ADME, cell-free. Particulars: read-out: PPB (converted). Summed up: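 Standard equilibrium dialysis (6 kDa regenerated cellulose membrane): donor plasma spiked at 25 ng/mL, acceptor 0.9% saline, 24 h at 37 °C. Acetonitrile precipitation of plasma, methanol added to acceptor; LC–MS/MS with calibration curves in each medium; fraction bound corrected for volume shift; triplicate; itraconazole reference.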

Data set [15] is described as follows: Plasma protein binding in plasma (unknown origin) at 25 ng/ml measured after 24 hrs by dilution method. The data set is classed as ADME, cell-free. Summed up: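 Equilibrium dialysis with donor plasma diluted 1:10 or 1:20 in 0.9% saline, spiked at 25 ng/mL, against 0.9% saline acceptor for 24 h at 37 °C. Concentrations by LC–MS/MS against diluted-plasma calibration curves; unbound fraction (acceptor/donor) back-calculated to undiluted plasma; triplicate; itraconazole reference.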

A short description of data set [16]: Selectivity index, ratio of IC50 for antimalarial activity against Plasmodium falciparum 3D7 to IC50 for cytotoxicity against human HEK293 cells. Particulars: HEK293 cells and Plasmodium falciparum 3D7.
Data set [17] in a line: Selectivity index, ratio of IC50 for antimalarial activity against Plasmodium falciparum 3D7 to IC50 for cytotoxicity against human HepG2 cells. The conditions noted are these: HepG2 cells and Plasmodium falciparum 3D7.
The test system of data set [18] is Plasmodium falciparum. Kind of data set: Antimalarial activity against chloroquine, sulfadoxine, and pyrimethamine-resistant Plasmodium falciparum Dd2 infected in erythrocytes measured after 3 days by HRP2-ELISA analysis. Particulars: Dd2, Erythrocyte, 72 h. Type of data set: functional, organism-based.
Data set [19] concerns Plasmodium berghei. Kind of data set: In vivo antiplasmodial activity against Plasmodium berghei infected mouse model assessed as mean survival time at 50 mg/kg, po treated 4 times measured at 96 hrs post infection by fluorescence-activated cell sorting (FACS) analysis (reference value: 4 days). Type of data set: functional.
For data set [20], the system named is Plasmodium falciparum. Kind of data set: Antimalarial activity against Plasmodium falciparum K1 infected in human erythrocytes assessed as inhibition of parasite growth measured after 48 hrs incubation by [3H]hypoxanthine incorporation assay. The data set is classed as functional, organism-based. The conditions noted are these: K1, Erythrocyte.
Data set [21] has as its system Plasmodium berghei. In words: In vivo antiplasmodial activity against Plasmodium berghei infected mouse model assessed as mean survival time at 10 mg/kg, po treated 4 times measured at 96 hrs post infection by fluorescence-activated cell sorting (FACS) analysis (reference value: 4 days). The data set is classed as functional.
In data set [22] the test system is Plasmodium falciparum. In words: Antimalarial activity against chloroquine, sulfadoxine, and pyrimethamine-resistant Plasmodium falciparum Dd2 infected in erythrocyte assessed as reduction in number of viable parasites at 10 times IC50 concentration treated for 24 hrs followed by allowed to recover in drug-free medium for 28 days by HRP2-ELISA analysis. Type of data set: functional, organism-based.

Data set [23] is described as follows: Selectivity index, ratio of IC50 for antimalarial activity against Plasmodium falciparum 3D7 to IC50 for cytotoxicity against human HeLa cells. The conditions noted are these: HeLa cells and Plasmodium falciparum 3D7.
Data set [24] relates to Plasmodium berghei. Kind of data set: In vivo antiplasmodial activity against Plasmodium berghei infected mouse model assessed as curation rate at 10 mg/kg, po treated 4 times measured at 96 hrs post infection by fluorescence-activated cell sorting (FACS) analysis. Type of data set: functional.
Data set [25] has as its system Plasmodium berghei. In words: In vivo antiplasmodial activity against Plasmodium berghei infected mouse model assessed as parasitemia suppression in blood at 50 mg/kg, po treated 4 times measured at 96 hrs post infection by fluorescence-activated cell sorting (FACS) analysis. The data set is classed as functional.
Data set [26] in a line: Cytotoxicity against human HepG2 cells assessed as cell viability measured after 24 hrs by neutral red assay. The data set is classed as toxicity, cell-based.
The subject of data set [27] is Plasmodium falciparum. Kind of data set: Antimalarial activity against Plasmodium falciparum NF54 infected in human erythrocytes assessed as inhibition of parasite growth measured after 48 hrs incubation by [3H]hypoxanthine incorporation assay. Particulars: NF54, Erythrocyte. The data set is classed as functional, organism-based.
Data set [28] concerns Plasmodium falciparum. Kind of data set: Antimalarial activity against chloroquine, sulfadoxine, and pyrimethamine-resistant Plasmodium falciparum Dd2 infected in erythrocyte assessed as reduction in number of viable parasites at 10 times IC50 concentration treated for 72 hrs followed by allowed to recover in drug-free medium for 28 days by HRP2-ELISA analysis. Type of data set: functional, organism-based.

The subject of data set [29] is Plasmodium falciparum. In words: Antimalarial activity against chloroquine-sensitive Plasmodium falciparum 3D7 infected in erythrocytes measured after 3 days by HRP2-ELISA analysis. The data set is classed as functional, organism-based. Particulars: 3D7, Erythrocyte, 72 h.
Data set [30] relates to Plasmodium berghei. Kind of data set: In vivo antiplasmodial activity against Plasmodium berghei infected mouse model assessed as parasitemia suppression in blood at 10 mg/kg, po treated 4 times measured at 96 hrs post infection by fluorescence-activated cell sorting (FACS) analysis. Type of data set: functional.
Data set [31] has as its system Plasmodium berghei. Kind of data set: In vivo antiplasmodial activity against Plasmodium berghei infected mouse model assessed as parasitemia suppression in blood at 3 mg/kg, po treated 4 times measured at 96 hrs post infection by fluorescence-activated cell sorting (FACS) analysis. Type of data set: functional.

The source made the active and inactive calls. No cut-off for these calls is given here. Bounds are passed on as bounds.

`Cc1cc(Nc2ccc(S(F)(F)(F)(F)F)cc2)n2nc(C(C)(F)F)nc2n1` [DSM-265]: the Activity result in the data set on Plasmodium falciparum [1] is “Not active; Recrudescence Of Parasite Observed”. Moreover, the IC50 in the data set with Plasmodium falciparum [2] was 0.232 µM; with Plasmodium falciparum [3], 0.0102 µM.
In the case of `C[C@@H]1CC[C@H]2[C@@H](C)C(=O)O[C@@H]3O[C@@]4(C)CC[C@@H]1[C@]32OO4` [ARTEMISININ], the Activity with Plasmodium berghei [4] is recorded as 0%; in the data set with Plasmodium berghei [6] it was 99%. Besides, in the data set on Plasmodium berghei [5], the MSD came to 9 days.
`O=C1C(O)=C([C@H]2CC[C@H](c3ccc(Cl)cc3)CC2)C(=O)c2ccccc21`: the Activity result with Plasmodium falciparum [7] is “Active; Compound Exhibited Slower Acting”.
As to `CCCCN(CCCC)CCC(O)c1cc2c(Cl)cc(Cl)cc2c2cc(C(F)(F)F)ccc12` (stereo unspecified) [HALOFANTRINE], the IC50 in the data set on Hemozoin was found to be 13.4 µM. The microsomal CLint at 50 ug/ml in data set [8] amounted to 26.9 µL/min/mg.
As to `CCN(CC)CCCC(C)Nc1ccnc2cc(Cl)ccc12` (stereo unspecified) [CHLOROQUINE], the Activity with Plasmodium berghei [4] is given as 0%; in the data set on Plasmodium berghei [6] it was 99.9%. In addition, the IC50 at 24 h in [9] and in data set [11] was over 1000 µM in each case. In addition, the half-maximal inhibitory concentration (IC50) was 0.013 µM in the data set on Plasmodium falciparum [10], 0.016 µM in the data set with Plasmodium knowlesi, 0.004 µM with Plasmodium falciparum [12] and 0.015 µM in the data set on Plasmodium falciparum [13]. The MSD in the data set with Plasmodium berghei [5] is 21 days. Moreover, in data set [8], the microsomal CLint at 50 ug/ml is under 7 µL/min/mg.
`CCC(C)n1ncn(-c2ccc(N3CCN(c4ccc(OCC5COC(Cn6cncn6)(c6ccc(Cl)cc6Cl)O5)cc4)CC3)cc2)c1=O` (stereo unspecified) [ITRACONAZOLE]: the values for the fraction unbound at 24 h, 25 ng/ml in data set [14] and in data set [15] were 0.016 and 0.004, respectively.
As to `COc1ccc(/N=C(\N)CC(O)c2cc3c(F)cc(F)cc3c3cc(C(F)(F)F)ccc23)cc1` (stereo unspecified), the figures for the selectivity ratio in data set [16], in data set [17] and in data set [23] were 7360, 860 and 9220, respectively. The half-inhibitory concentration (IC50) worked out at 8.4 µM in the data set on Hemozoin; 0.012 µM with Plasmodium falciparum [18]; 0.006 µM in the data set on Plasmodium falciparum [20]; 0.016 µM in the data set with Plasmodium falciparum [27]; 0.005 µM with Plasmodium falciparum [29]. The MSD with Plasmodium berghei [19] was determined as 27 days; in the data set with Plasmodium berghei [21] it was 17 days; with Plasmodium berghei [5], 28 days. The Activity result in the data set with Plasmodium falciparum [22] is recorded as “Active; Compound Exhibited Fast-Acting Than Dihydroartemisinin”; with Plasmodium berghei [24], 0%; in the data set on Plasmodium berghei [25] it was 99.8%; in the data set with Plasmodium berghei [6] it was 99.9%; in the data set with Plasmodium berghei [30], 99.9%; in the data set on Plasmodium berghei [31], 0%. For the same compound, the result with Plasmodium falciparum [7] and in the data set with Plasmodium falciparum [28] was Active. Moreover, in data set [26], the IC50 at 24 h came out at 4.2 µM. For the same compound, in data set [8] (microsomes, 1 h), the CLint turned out to be 13.6 µL/min/mg.
In the case of `CCCCN(CCCC)CC(O)c1cc(Cl)cc2c1-c1ccc(Cl)cc1/C2=C/c1ccc(Cl)cc1` (stereo unspecified) [LUMEFANTRINE], the selectivity ratio in data set [17] was over 20. Moreover, the half-inhibitory concentration (IC50) in the data set with Plasmodium falciparum [18] was 0.002 µM; with Plasmodium falciparum [20], 0.001 µM; in the data set with Plasmodium falciparum [27] it was 0.005 µM; in the data set with Plasmodium falciparum [29], 0.006 µM. For the same compound, the MSD in the data set with Plasmodium berghei [5] is over 30 days. For the same compound, the IC50 at 24 h in data set [26] is over 20 µM. Besides, in the data set with Plasmodium berghei [6], the Activity worked out at 99.8%.
In the case of `CCc1nc(N)nc(N)c1-c1ccc(Cl)cc1`, the Activity entry in the data set on Plasmodium falciparum [28] is listed as “Active; Compound Exhibited Slower Acting”.
